Sampled rows, rich in hits. Any-hit rate of the full collection: about 4.7%.
RGS4 act = potentiators or activators of RGS4; HEK293 M3R/inducible RGS4, carbachol calcium flux Fluo4; hits give low values; B-score at 10 µM; actives 0.92% (n = 310,000);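 active = B-score of the integrated calcium signal more than 4 SD below the library mean, with starting fluorescence not abnormally high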;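 also: negative B-score means reduced calcium response which marks RGS4 activation or potentiation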
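System – HEK293 FlpIn-TREx cells, stable M3R, doxycycline-inducible RGS4 · Reagent – ECmax carbachol challenge · Times – compound preincubation 20 min at room temperature before agonist · Technique – Fluo4 fluorescence kinetic imaging of calcium · Measure – B score of integrated Fluo4 ratio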
MrgX1 agonist = human MrgX1 receptor agonism, primary screen. MrgX1-HEK293 cells, Fluo-4 calcium fluorescence, agonist mode; hits give high values. B-score at 10 µM. actives 0.44% (n = 310,000);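 active = calcium response B-score plate-corrected fluorescence ratio at least 3 library SD, with starting fluorescence B-score inside 5 SD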
Target sequence (Q96LB2 whole entry, looked up): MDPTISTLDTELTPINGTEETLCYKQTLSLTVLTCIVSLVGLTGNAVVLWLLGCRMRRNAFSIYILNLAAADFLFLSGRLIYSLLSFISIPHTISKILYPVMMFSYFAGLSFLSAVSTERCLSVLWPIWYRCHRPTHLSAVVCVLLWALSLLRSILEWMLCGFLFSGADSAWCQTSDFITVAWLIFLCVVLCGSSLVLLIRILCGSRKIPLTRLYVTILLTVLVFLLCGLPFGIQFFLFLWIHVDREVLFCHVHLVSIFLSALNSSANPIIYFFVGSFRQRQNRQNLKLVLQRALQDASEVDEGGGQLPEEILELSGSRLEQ
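Assay system: stable human MrgX1 HEK293 cell line. Quantity: 15,000 cells per well. Schedule: cells plated overnight, dye loaded 0.5 h 37 °C, 0.5 h room temperature. Detection: Fluo-4 NW calcium-flux fluorescence, kinetic read. Read-out basis: peak-minus-minimum fluorescence over baseline, converted to B scores. Control set: positive and negative control wells on each plate.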
RGS4 inh = human RGS4 inhibition; actives 0.45% (n = 310,000); B-score at 10 µM; P49798; HEK293 M3R/RGS4 inducible, Fluo-4 calcium flux; hits give high values; triggered by carbachol at its EC20;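 active = B-score, a plate-corrected calcium signal, over three deviations above library mean, with baseline fluorescence within five deviations of library mean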;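 also: RGS4 expression induced by doxycycline in cells with stable M3 receptor; B-score is computed from the integrated fluorescence ratio over baseline after carbachol; higher B-score means a larger calcium signal and so more RGS4 inhibition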
Target sequence (P49798 whole entry, looked up): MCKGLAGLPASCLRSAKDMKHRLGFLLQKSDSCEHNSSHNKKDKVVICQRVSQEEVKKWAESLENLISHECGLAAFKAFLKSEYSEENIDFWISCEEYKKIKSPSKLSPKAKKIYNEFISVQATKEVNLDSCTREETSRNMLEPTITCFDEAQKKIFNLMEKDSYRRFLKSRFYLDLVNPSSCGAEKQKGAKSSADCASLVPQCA
Cl transport mod = modulates chloride dependent transport by human KCC2 | Q9H2X9 | KCC2 cells, thallium flux FluoZin-2 fluorescence | B-score of Tl+ flux slope (higher = more flux/activation; lower = inhibition) at 10 µM | actives 2.2% (n = 190,000);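 active = thallium flux slope and its plate-corrected score both differing from the plate sample mean at a set confidence after two filtering rounds, in either direction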;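 also: slope of fluorescence scaled to starting intensity during 10 to 20 s after thallium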
MrgX1 allo act = allosterically activates human MrgX1 receptor signaling | MrgX1-HEK293, Fluo-4 calcium flux, FDSS; hits give high values | B-score at 10 µM | actives 0.63% (n = 310,000) | AID 588675;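 active = plate-corrected calcium response at least 3 library SD above typical, normal starting fluorescence, not activating the receptor alone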;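 also: compound read alongside a low EC10 to EC30 dose of BAM8-22 agonist; peak minus trough fluorescence over baseline measured at the second addition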
MrgX1 antag = antagonists of human MrgX1 receptor. actives 1.3% (n = 310,000). B-score at 10 µM. Q96LB2. MRGX1-HEK293 calcium flux, Fluo-4, BAM8-22 antagonism; hits give low values;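 active = calcium-response B-score plate-corrected more than 3 library SD below zero, starting fluorescence within 5 deviations, no agonist response on first addition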;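 also: peak minus trough fluorescence over baseline after final BAM8-22 challenge near maximal dose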
KCC2 sec1 = KCC2 (human) modulation, secondary assay. shares compounds with Cl transport mod. HEK293-KCC2, thallium flux, FluoZin2 fluorescence; hits give high values. normalised thallium flux (F/F0 slope) at 10 µM. actives 15% (n = 3,700). AID 1713;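 active = thallium flux slope above the same plate's solvent-only control mean plus 3 SD; inconclusive = the two replicate wells disagree; inactive = no significant difference from solvent-only control wells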
KCC2 bumet counter = thallium flux persisting under bumetanide in KCC2 cells, counter-screen secondary assay; shares compounds with Cl transport mod; HEK293-KCC2 + bumetanide/ouabain, thallium flux FluoZin2; hits give high values; normalized thallium flux at 10 µM; actives 49% (n = 3,700);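 active = thallium entry rate above the same plate's blocked-transporter control wells by more than 3 SD; inconclusive = the two repeat wells disagree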;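 also: raw slope of fluorescence over initial fluorescence between 10 and 20 s after thallium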
KCC2 secondary2 = KCC2 (human) modulation, second secondary assay | HEK293-KCC2, thallium flux FluoZin2 fluorescence; actives lie on both sides; F/F0 rise rate, 10–20 s post-thallium | shares compounds with Cl transport mod | normalized thallium flux at 10 µM | actives 23% (n = 3,700) | AID 1715;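 active = thallium flux slope more than 3 SD above or below the plate's solvent-only control mean, mostly below; inconclusive = the two repeat wells disagreed; inactive = no significant shift from solvent-only controls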;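 also: raw slope with 0.1% DMSO as baseline and bumetanide as block control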
HEK293 Tl flux = counter-screen for KCC2 modulators: effect in parental HEK293 cells. shares compounds with Cl transport mod. actives 46% (n = 3,700). thallium flux rate (normalised fluorescence) at 10 µM. thallium flux FluoZin2, ouabain; baseline-ratio fluorescence slope, 10–20 s after thallium. AID 1716;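 active = thallium flux rate significantly above the same plate's solvent-only control wells, beyond their mean plus 3 SD; inconclusive = the two replicate wells gave conflicting results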
KCC2 ouabain = confirmation of human KCC2 modulators with ouabain; shares compounds with Cl transport mod; raw Tl+ flux slope (below DMSO = inhibition, above = activation) at 10 µM; HEK293-KCC2, thallium flux FluoZin2 fluorescence; bidirectional: low = inhibitor, high = activator; actives 48% (n = 3,700); AID 1717;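 active = thallium flux slope beyond 3 SD from same-plate DMSO control mean in most replicates, usually higher, sometimes lower; inconclusive = repeat tests gave conflicting results; inactive = no significant difference from controls in most replicates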;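 also: slope of initial-normalized fluorescence between seconds 10 and 20 after thallium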
HEK293 Tl flux2 = counter-screen for KCC2 modulators: effect in parental HEK293 cells. shares compounds with Cl transport mod. thallium flux FluoZin-2 fluorescence slope. thallium flux slope at 10 µM. actives 33% (n = 3,700). AID 1718;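 active = thallium flux slope above the same plate's solvent-control mean plus 3 SD in both duplicate wells; inconclusive = duplicate wells that disagreed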;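 also: run without ouabain in cells lacking the KCC2 cotransporter; slope of fluorescence scaled to its starting value between 10 and 20 s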
An asterisk follows results filed as active; i = inactive; ? = inconclusive; · = no result given.

SMILES | RGS4 act | MrgX1 agonist | RGS4 inh | Cl transport mod | MrgX1 allo act | MrgX1 antag | KCC2 sec1 | KCC2 bumet counter | KCC2 secondary2 | HEK293 Tl flux | KCC2 ouabain | HEK293 Tl flux2
Cc1ccc(C(=O)NNC(=O)c2ccccc2O)cc1S(=O)(=O)N1CCCCC1 | i | i | i | · | i | i | · | · | · | · | · | ·
C/C(=N/NC(=O)c1cc(-c2ccc(Cl)s2)[nH]n1)c1ccco1 | i | i | i | 10.3* | i | i | 0.00766 | 0.00965* | 0.0293 | 0.0132* | 0.0206 | ?
COc1ccc(/C(C)=N/NC(=S)NCCc2ccccc2)cc1 | i | i | i | 7.73* | i | i | 0.0105 | 0.0162* | 0.0304 | 0.021* | ? | ?
O=C(COC(=O)c1cnccn1)N=c1sccn1Cc1ccccc1Cl | i | i | i | · | i | i | · | · | · | · | · | ·
O=C(COc1cccc2cccnc12)Nc1ccccc1N1CCOCC1 | i | i | i | -5.56* | i | i | ? | 0.00414 | 0.029 | 0.00503* | 0.0139 | ?
Cc1ccc(/C=N/n2c(-c3ccc(Cl)cc3)n[nH]c2=S)s1 | i | i | i | 10.4* | i | i | 0.00806 | 0.0121* | 0.031 | 0.0161* | ? | 0.0151*
CCOC(=O)c1sc(=NC(=O)CCSc2ccccc2)n(C)c1C | i | i | i | 0.00754 | i | i | · | · | · | · | · | ·
CCOC(=O)CSc1nc2ccccc2c(=O)n1CCCCCC(=O)NCc1ccco1 | i | i | i | -4.07* | i | i | 0.00838 | ? | 0.0328 | 0.00705 | 0.0224 | 0.0109
COc1ccc(C2=NN(c3ccccc3)C(c3cn(CCC(=O)O)nc3-c3ccccc3)C2)cc1 (configuration not stated) | i | i | i | -0.21 | i | i | · | · | · | · | · | ·
O=C(NC(=S)NN1CCCCC1c1cccnc1)c1ccc(Cl)cc1Cl (configuration not stated) | i | i | i | 9.07* | i | i | 0.0124* | 0.0212* | 0.0346 | 0.0118* | ? | ?
Oc1c(C=Nc2ccccc2)sc2ccccc12 | i | i | i | 2.78* | i | i | 0.00685 | 0.00645 | 0.0285 | 0.00689 | ? | 0.00996
COc1ccc(Cn2c(=S)[nH]c3ccccc32)cc1 | i | i | i | 10.9* | i | i | 0.00724 | 0.00985* | 0.0311 | 0.0125* | ? | 0.0121*
CC(C)(C)Nc1nc(OCC(F)(F)F)nc(OCC(F)(F)F)n1 | i | i | i | -2.76* | i | i | 0.00756 | 0.00695 | 0.0263 | 0.00672 | 0.0149* | 0.0101
CCS(=O)(=O)N1CCC(NC(=O)C(Cc2cc(OC)ccc2OC)NC(C)=O)CC1 (configuration not stated) | i | i | i | · | i | i | · | · | · | · | · | ·
COc1cc(NC(=S)NC(=O)c2cccs2)ccc1NC(=O)C(C)C | i | i | i | 5.13* | i | i | 0.00987 | 0.0244* | 0.0305 | 0.0103* | ? | 0.0106*
